SMILES strings stand for the structures. The source made the active and inactive calls. The rule behind the calls is not given here.

Data set [1] deals with Dengue virus. In words: Antiviral activity against 0.0001 MOI Dengue virus NGC infected in Cricetinae BHK21 cells assessed as decrease in viral E protein production […] by plaque reduction assay. The note with it: BHK-21. Format: functional, organism-based.
The nature of data set [2]: Cytotoxicity against human A549 cells after 48 hrs by celltiter-glo luminescent cell viability assay. The format is cell-based. The gist of the method:
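A549 cells plated and compound added as in the immunodetection assay, then incubated for 48 h. Viability by CellTiter-Glo luminescence relative to DMSO-treated cells, giving CC50.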

Data set [3] relates to Dengue virus. In words: Antiviral activity against Dengue virus NGC infected in human A549 cells assessed as decrease in viral E protein production after 48 hrs by CFI assay. The format is functional, organism-based. To be noted: A549, 48 h. In a few lines: (§1)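 A549 or BHK21 cells at 2 x 10^4/well grown overnight, then infected at MOI 0.3 with compound dilutions for 1 h at 37°C. Inoculum replaced by medium with compound for 48 h. Methanol-fixed, probed with anti-E antibody 4G2 and HRP anti-mouse IgG, developed with TMB, absorbance at 450 nm. EC50 by nonlinear regression of mean absorbance vs log concentration.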

Data set [4] has as its system Dengue virus. Kind of data set: Antiviral activity against Dengue virus NGC infected in human A549 cells assessed as colocalization of virus measured as E protin signal after 2 hrs by confocal microscopy. Format: functional, organism-based. The gist of the method:
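Virus pre-incubated with biotinylated compound, then passed through a gel-filtration spin column. Eluate used to infect A549 cells on coverslips for 2 h at 37°C. Cells fixed in formaldehyde for 15 min, compound detected with streptavidin-FITC and virus with anti-E antibody. Confocal microscopy.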

The test system of data set [5] is Dengue virus. Kind of data set: Antiviral activity against Dengue virus NGC infected in human A549 cells assessed as change in endosomal pH at 0.2 microM by Lysosensor green DND189 accumulation assay. The format is functional, organism-based. In a few lines: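 A549 cells on coverslips exposed to compound or bafilomycin A1 in Ham's F-12 with 2% FBS for 4 h at 37°C; 0.9% DMSO as control. Stained with 0.5 µM Lysosensor green DND-189 for 2 min at room temperature, washed, and imaged live by fluorescence microscopy.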

The next data set deals with Yellow fever virus. Kind of data set: Antiviral activity against Yellow fever virus 17D infected in human A549 cells assessed as decrease in viral E protein production after 48 hrs by CFI assay. Format: functional, cell-based. To be noted: A549, 48 h. The gist of the method: as §1
The test system of the next data set is dengue virus type 4. Kind of data set: Antiviral activity against DENV-4 isolate My01-22713 infected in Cricetinae BHK21 cells assessed as decrease in viral E protein production after 48 hrs by CFI assay. Format: functional, organism-based. To be noted: isolate My01-22713, BHK-21, 48 h. The gist of the method:
as §1

Data set [6] deals with Dengue virus. Kind of data set: Antiviral activity against 25 MOI Dengue virus NGC infected in human A549 cells assessed as colocalized virus with endocytosed dextran by confocal microscopy. The format is functional, organism-based. The gist of the method:
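A549 cells on coverslips (1 x 10^5/well) infected at MOI 0.3? no: MOI 25 with 5 µM compound for 7 h. Rhodamine-dextran 20 mg/ml added for 20 min at 37°C, then methanol fixation and anti-E 4G2 staining with FITC secondary. Examined by confocal microscopy.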

For data set [7], the system named is dengue virus type 2. In words: Antiviral activity against DENV-2 NGC infected in human A549 cells assessed as decrease in viral E protein production after 48 hrs by CFI assay. To be noted: A549, 48 h. The format is functional, organism-based. The gist of the method: as §1
For the next data set, the system named is dengue virus type 3. In words: Antiviral activity against DENV-3 isolate My99-21531 infected in Cricetinae BHK21 cells assessed as decrease in viral E protein production after 48 hrs by CFI assay. Format: functional, organism-based. The note with it: isolate My99-21531, BHK-21, 48 h. In a few lines: as §1
Data set [8] has as its system Dengue virus. Kind of data set: Antiviral activity against Dengue virus NGC infected in human A549 cells assessed as decrease in viral E protein production during early stage of virus life cucle by CFI assay. To be noted: TDE = time-dependent effect. Format: functional, organism-based. The gist of the method: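 A549 cells infected at MOI 0.3 for 1 h at 37°C. Compound dilutions were present during infection only, after infection only, or throughout. Alternatively, a fixed concentration was added at 0–120 min after virus. E protein measured by immunodetection at 48 h. Duplicate wells in two experiments, or three independent experiments for the time course.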

The nature of data set [9]: Antiviral activity against Japanese encephalitis virus Nakayama infected in Cricetinae BHK21 cells assessed as decrease in viral E protein production after 48 hrs by CFI assay. Format: functional, cell-based, Japanese encephalitis virus strain Nakayama. The note with it: BHK-21, 48 h. In a few lines: as §1
Another data set has as its system dengue virus type 1. In words: Antiviral activity against DENV-1 isolate My97-10245 infected in Cricetinae BHK21 cells assessed as decrease in viral E protein production after 48 hrs by CFI assay. The format is functional, organism-based. To be noted: isolate My97-10245, BHK-21, 48 h. In a few lines: as §1
Data set [10] has as its system Dengue virus. In words: Antiviral activity against Dengue virus NGC infected in human A549 cells assessed as viral antigen expression at 0.2 microM. Format: functional.
For data set [11], the system named is Dengue virus. Kind of data set: Binding affinity to Dengue virus particles by liquid chromatography. In a few lines: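 Dengue virus (6 x 10^7 PFU) incubated with 5 µM compound at room temperature for 30 min, then loaded onto a gel-filtration spin column and centrifuged. Eluate analysed by LC-MS/MS in multiple-reaction-monitoring mode. Compound without virus run as a control.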

The subject of data set [12] is Dengue virus. In words: Antiviral activity against 25 MOI Dengue virus NGC infected in human A549 cells assessed as inhibition of NS3 protein production by CFI assay. Format: functional, organism-based. The gist of the method: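 A549 cells on coverslips infected at MOI 25 with or without compound for 7 h. Methanol-fixed and stained with anti-E 4G2 and anti-NS3 antibodies plus fluorescent secondaries, DAPI mounting. Immunofluorescence microscopy.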

The test system of data set [13] is dengue virus type 2. Kind of data set: Antiviral activity against DENV-2 NGC infected in Cricetinae BHK21 cells assessed as decrease in viral E protein production after 48 hrs by CFI assay. Format: functional, organism-based. To be noted: BHK-21, 48 h. The gist of the method: as §1
The test system of another data set is West Nile virus. Kind of data set: Antiviral activity against West nile virus B956 infected in Cricetinae BHK21 cells assessed as decrease in viral E protein production after 48 hrs by CFI assay. The format is functional, organism-based. To be noted: B956, BHK-21, 48 h. In a few lines:
as §1

As usually defined, the EC50 is the concentration giving half of the maximal effect. By CC50 is commonly meant the concentration at which the toxic effect on the cells reaches its halfway point. As for `CC1(C)CC(Nc2nc(-c3ccc(-c4ccc(Cl)cc4)s3)c3ccccc3n2)CC(C)(C)N1`, the EC50 amounted to 84 nM in the data set on Dengue virus [1] and 40 nM in the data set on Dengue virus [3]. In addition, the CC50 at 48 h in data set [2] is 18600 nM.

Consider `O=C(CCCC[C@@H]1SC[C@H]2NC(=O)N[C@@H]12)NCCOCCOCCNc1nc(-c2ccc(-c3ccc(Cl)cc3)s2)c2ccccc2n1`, for which the result in the data set with Dengue virus [4] was inactive. The EC50 in the data set on Dengue virus [3] amounted to 234 nM.

Regarding `Clc1ccc(-c2ccc(-c3ccnc(N4CCNCC4)n3)s2)cc1`, the values for the EC50 with Dengue virus [1] and with Dengue virus [3] were 41 nM and 90 nM, respectively. The same compound gave a CC50 at 48 h in [2] of more than 20000 nM.

For `CC(C)(N)/C=C/c1cccc(-c2ccc(-c3ccnc(NC4CC(C)(C)NC(C)(C)C4)n3)s2)n1`, the values for the EC50 with Dengue virus [1] and with Dengue virus [3] were 310 nM and 1690 nM, respectively. This compound also came in with a CC50 at 48 h in [2] of more than 20000 nM.

For `Clc1ccc(-c2ccc(-c3nc(NCc4cccnc4)nc4ccccc34)s2)cc1`, in the data set with Dengue virus [5], the outcome was inactive. The EC50 in the data set with Yellow fever virus was determined as 470 nM; with dengue virus type 4, 334 nM; with Dengue virus [1] it was 198 nM; in the data set on dengue virus type 2 [7], 119 nM; in the data set on dengue virus type 3 it was 496 nM; in the data set on Dengue virus [3], 70 nM. Also, the EC50 in data set [9] was 1420 nM; in the data set on dengue virus type 1, 108 nM; in the data set on dengue virus type 2 [13], 68 nM; in the data set on West Nile virus, 564 nM. Also, the outcome in the data set on Dengue virus [6], in the data set with Dengue virus [11] and in the data set on Dengue virus [12] was Active. This compound also yielded a CC50 at 48 h in [2] of more than 20000 nM. The Activity result in the data set with Dengue virus [8] was “tde”; in the data set on Dengue virus [10], more than 50%.

`CC(=O)c1cccc(-c2ccc(-c3ccnc(NC4CC(C)(C)NC(C)(C)C4)n3)s2)c1`: the EC50 in the data set with Dengue virus [1] came out at 300 nM; in the data set on Dengue virus [3], 900 nM. Further, the CC50 at 48 h in data set [2] is more than 20000 nM.

For the compound `CC1(C)CC(Nc2nccc(-c3ccc(-c4ccc(Cl)cc4)s3)n2)CC(C)(C)N1`, the EC50 came out at 320 nM in the data set on Dengue virus [1] and 270 nM with Dengue virus [3]. In addition, the CC50 at 48 h in data set [2] is more than 20000 nM.

The values are drawn from ChEMBL document CHEMBL1629677, “A small-molecule dengue virus entry inhibitor” (Antimicrob Agents Chemother, 2009).
